Source: ChEMBL document CHEMBL1138931, “Synthesis and antimalarial efficacy of aza-fused rhodacyanines in vitro and in the P. berghei mouse model” (J Med Chem, 2006)

How the values were obtained:
Plasmodium berghei [1] = assay: Suppression of Plasmodium berghei NK65 infected ICR mice (Mus musculus) at 25 mg/kg/day intraperitoneal dose over 4 days; type: functional
Outline: (§1)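 Peters' 4-day suppressive test: ICR mice (five per group) infected with drug-sensitive P. berghei NK65, dosed daily for 4 days intraperitoneally or per os. Percent suppression = reduction of parasitemia in treated versus untreated infected control mice. Mice were observed after treatment to record mean survival days.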

Mus musculus [2] = assay: Activity in ICR mice (Mus musculus) infected with Plasmodium berghei NK65 after 4 days at 25 mg/kg/day, intraperitoneally assessed as mean survival days; type: functional; conditions: route intraperitoneal
Outline: (§2)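 Peters' 4-day suppressive test; P. berghei NK65 (drug-sensitive) in groups of five ICR mice; compound given daily for 4 days, ip or po at the stated mg kg-1 day-1. Mice followed after treatment ends; mean survival days recorded against untreated infected controls.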

Plasmodium falciparum = assay: Antimalarial activity against chloroquine-resistant Plasmodium falciparum K1; type: functional, organism-based
Outline: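 P. falciparum K1 (chloroquine-resistant) tested in vitro by the Desjardins method; activity given as EC50.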

L6 [3] = assay: Selectivity index, EC50 for L6 cells/EC50 for Plasmodium falciparum K1; type: functional
Outline: (§3)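 Rat skeletal myoblast L-6 line used for cytotoxicity; EC50 determined. Antiplasmodial EC50 was measured against chloroquine-resistant P. falciparum strain K1 in vitro by the Desjardins method. Selectivity index = EC50(L-6)/EC50(P. falciparum K1).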

L6 [4] = assay: Cytotoxicity against rat L6 cell line; type: functional, cell-based; outline: as §3
Plasmodium berghei [5] = assay: Suppression of Plasmodium berghei NK65 infected ICR mice (Mus musculus) at 10 mg/kg/day intraperitoneal dose over 4 days; type: functional; outline: as §1
Mus musculus [6] = assay: Activity in ICR mice (Mus musculus) infected with Plasmodium berghei NK65 after 4 days at 40 mg/kg/day, intraperitoneally assessed as mean survival days; type: functional; conditions: route intraperitoneal; outline: as §2
Plasmodium berghei [7] = assay: Suppression of Plasmodium berghei NK65 infected ICR mice (Mus musculus) at 100 mg/kg/day peroral dose over 4 days; type: functional; conditions: route oral; outline: as §1
Mus musculus [8] = assay: Activity in ICR mice (Mus musculus) infected with Plasmodium berghei NK65 after 4 days at 10 mg/kg/day, intraperitoneally assessed as mean survival days; type: functional; conditions: route intraperitoneal; outline: as §2
Mus musculus [9] = assay: Activity in ICR mice (Mus musculus) infected with Plasmodium berghei NK65 after 4 days at 100 mg/kg/day, perorally assessed as mean survival days; type: functional; conditions: route oral; outline: as §2
Mus musculus [10] = assay: Activity in ICR mice (Mus musculus) infected with Plasmodium berghei NK65 after 4 days at 20 mg/kg/day, intraperitoneally assessed as mean survival days; type: functional; conditions: route intraperitoneal; outline: as §2
Plasmodium berghei [11] = assay: Suppression of Plasmodium berghei NK65 infected ICR mice (Mus musculus) at 40 mg/kg/day intraperitoneal dose over 4 days; type: functional; outline: as §1
Plasmodium berghei [12] = assay: Suppression of Plasmodium berghei NK65 infected ICR mice (Mus musculus) at 20 mg/kg/day intraperitoneal dose over 4 days; type: functional; outline: as §1

| Compound | Activity (Plasmodium berghei [1]) | Activity (Mus musculus [2]) | EC50 (Plasmodium falciparum) | Selectivity index (L6 [3]) | EC50 (L6 [4]) | other results |
| --- | --- | --- | --- | --- | --- | --- |
| CCN1C(=O)/C(=c2/s/c(=C3/SCCN3C)c(=O)n2CC)S/C1=N\c1sc2cc(OC)ccc2[n+]1C.[Cl-] | 95% | 5 days |  |  |  |  |
| C=CC[n+]1ccccc1/C=c1\s/c(=C2/Sc3ccccc3N2C)c(=O)n1C.Cc1ccc(S(=O)(=O)[O-])cc1 |  |  | 19 nM | 5000 | 100000 nM | Activity (Plasmodium berghei [5]): 27% |
| CCN1C(=O)/C(=C2\C=Cc3ccccc3N2C)S/C1=N\c1sc2cc(Cl)ccc2[n+]1C.[Cl-] |  |  | 4.4 nM | 2500 | 11000 nM |  |
| CCN1C(=O)/C(=c2/s/c(=C3/SCCN3C)c(=O)n2CC)S/C1=N\c1sc2cc(Cl)ccc2[n+]1C.[Cl-] |  | 16 days | 23 nM | 520 | 12000 nM |  |
| CCn1c(=O)/c(=C2\C=CC=CN2C)s/c1=C1\S/C(=N\c2sc3cc(Cl)ccc3[n+]2C)N(C(C)C)C1=O.[Cl-] |  | 7.7 days |  |  |  |  |
| CCN1C(=O)/C(=c2/s/c(=C3/C=CC=CN3C)c(=O)n2CC)S/C1=N\c1sc2cc(Cl)ccc2[n+]1C.[Cl-] |  | 25.3 days | 10 nM | 4600 | 46000 nM | Activity (Mus musculus [6]): 7 days; Activity (Plasmodium berghei [7]): 41.7%; Activity (Mus musculus [8]): 11.8 days; Activity (Mus musculus [9]): 6.5 days; Activity (Mus musculus [10]): 20.3 days |
| CCN(CC)CCCC(C)Nc1ccnc2cc(Cl)ccc12 (stereo not given) [CHLOROQUINE] |  |  | 150 nM |  |  | Activity (Mus musculus [8]): 22.7 days; Activity (Plasmodium berghei [5]): 90.6% |
| CCN1C(=O)/C(=C2\Sc3ccccc3N2C)S/C1=N\c1sc2cc(Cl)ccc2[n+]1C.[Cl-] |  | 5.5 days |  |  |  |  |
| C=CCN1C(=O)/C(=c2/s/c(=C3/C=CC=CN3C)c(=O)n2CC)S/C1=N\c1sc2cc(Cl)ccc2[n+]1C.[Cl-] | 95.7% | 18 days |  |  |  |  |
| CCN1C(=O)/C(=c2/s/c(=C3/C=CC=CN3C)c(=O)n2CC)S/C1=N\c1scc(-c2ccc(Cl)cc2)[n+]1C.[Cl-] | 95.6% | 5.3 days |  |  |  |  |
| C=CCN1C(=O)/C(=c2/s/c(=C3/SCCN3C)c(=O)n2CC)S/C1=N\c1sc2cc(Cl)ccc2[n+]1C.[Cl-] | 73.1% | 12.8 days |  |  |  |  |
| CCN1C(=O)/C(=c2/s/c(=C3/C=Cc4ccccc4N3C)c(=O)n2CC)S/C1=N\c1sc2cc(Cl)ccc2[n+]1C.[Cl-] | 49.7% | 7 days |  |  |  |  |
| CCN1C(=O)/C(=C2\C=Cc3ccccc3N2C)S/C1=N\c1cccc[n+]1C.[Cl-] |  |  | 5.9 nM | 20000 | 120000 nM |  |
| CCN1C(=O)/C(=c2/s/c(=C3/C=CC=CN3C)c(=O)n2CC)S/C1=N\c1sc2cc(F)ccc2[n+]1C.[Cl-] | 79.5% | 10.8 days |  |  |  |  |
| CCN1C(=O)/C(=c2/s/c(=C3/C=CC=CN3C)c(=O)n2CC)S/C1=N\c1sc2ccccc2[n+]1C.[Cl-] | 96.4% | 22 days | 22 nM | 640 | 14000 nM | Activity (Plasmodium berghei [11]): 97.8%; Activity (Plasmodium berghei [12]): 92.4%; Activity (Mus musculus [6]): 7.8 days; Activity (Mus musculus [8]): 9.8 days; Activity (Mus musculus [10]): 19 days; Activity (Plasmodium berghei [5]): 70.8% |
| CCN1C(=O)/C(=c2/s/c(=C3/C=CC=CN3C)c(=O)n2CC)S/C1=N\c1sc2cc(OC)ccc2[n+]1C.[Cl-] | 98.3% | 6.3 days |  |  |  |  |
| CCN1C(=O)/C(=c2/s/c(=C3/C=Cc4ccccc4N3C)c(=O)n2CC)S/C1=N\c1cccc[n+]1C.[Cl-] | 78.4% | 5.6 days |  |  |  |  |
